In ChEMBL document CHEMBL4002556, “Acetophenone Monomers from Acronychia trifoliolata” (J Nat Prod, 2016):
pIC50: −log10 of the molar value.

What was measured:
Type in all cases: functional, cell-based
A549 = experiment: Cytotoxicity against human A549 cells assessed as growth inhibition after 48 hrs by SRB assay; settings: A549, 48 h
In short: (§1)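 Sulforhodamine B (SRB) read-out of antiproliferative effect. IC50 is the concentration giving 50% reduction relative to untreated cells, determined separately for each cell line.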

KB = experiment: Cytotoxicity against human KB cells assessed as growth inhibition after 48 hrs by SRB assay; in short: as §1
[1] = Cytotoxicity against human KBVIN cells assessed as growth inhibition after 48 hrs by SRB assay; in short: as §1
MDA-MB-231 = experiment: Cytotoxicity against human MDA-MB-231 cells assessed as growth inhibition after 48 hrs by SRB assay; settings: MDA-MB-231, 48 h; in short: as §1
MCF7 = experiment: Cytotoxicity against human MCF7 cells assessed as growth inhibition after 48 hrs by SRB assay; settings: MCF7, 48 h

`COc1c2c(c(CC=C(C)C)c(O)c1C(C)=O)OC(C(C)(C)O)C2` (stereo not drawn) showed a pIC50 (A549) of less than 4.40, a pIC50 (KB) of less than 4.40 and a pIC50 [1] of less than 4.40. For the same molecule, the pIC50 (MDA-MB-231) was less than 4.40 and the pIC50 (MCF7) was less than 4.40.
With `COc1c(CC=C(C)C)c(O)c2c(c1C(C)=O)OC(C)(C)C(O)C2` (stereo not drawn) the pIC50 (A549) was less than 4.40, the pIC50 (KB) was less than 4.40 and the pIC50 [1] was less than 4.40. It also gave a pIC50 (MDA-MB-231) of less than 4.40 and a pIC50 (MCF7) of less than 4.40.
`COc1c2c(c(CC=C(C)C)c(O)c1C(C)=O)OC(C)(C)C(O)C2` (stereo not drawn) gave a pIC50 (A549) of 4.58, a pIC50 (KB) of 4.59 and a pIC50 [1] of 4.72. The pIC50 (MDA-MB-231) was less than 4.40 and the pIC50 (MCF7) was 4.51.
Work on `COc1c2c(c(CCC(C)C)c(O)c1C(C)=O)OC(C)(C)C(O)C2` (stereo not drawn) yielded a pIC50 (A549) of 4.70, a pIC50 (KB) of 4.69 and a pIC50 [1] of 4.79. It also gave a pIC50 (MDA-MB-231) of 4.65 and a pIC50 (MCF7) of 4.71.
`COc1c(CC=C(C)C)c2c(c(O)c1C(C)=O)CC(O)C(C)(C)O2` (stereo not drawn) gave a pIC50 (A549) of less than 4.40, a pIC50 (KB) of 4.41 and a pIC50 [1] of 4.40. It also gave a pIC50 (MDA-MB-231) of less than 4.40 and a pIC50 (MCF7) of less than 4.40.
Work on `COc1c(CC=C(C)C)c2c(c(O)c1C(C)=O)CC(C(C)(C)O)O2` (stereo not drawn) yielded a pIC50 (A549) of less than 4.40, a pIC50 (KB) of less than 4.40 and a pIC50 [1] of less than 4.40. It also gave a pIC50 (MDA-MB-231) of less than 4.40 and a pIC50 (MCF7) of less than 4.40.
With `CC(=O)O[C@H]1C(=O)[C@@]2(C)[C@H]([C@H](OC(=O)c3ccccc3)[C@]3(O)C[C@H](OC(=O)[C@H](O)[C@@H](NC(=O)c4ccccc4)c4ccccc4)C(C)=C1C3(C)C)[C@]1(OC(C)=O)CO[C@@H]1C[C@@H]2O` [PACLITAXEL] the pIC50 (A549) was 9.00, the pIC50 (KB) was 9.10 and the pIC50 [1] was 5.72.
